# ASAP1 inh – ASAP1 ArfGAP inhibition; Q9ULH1; ASAP1-stimulated ARF1 GTP hydrolysis, GDP FP detection; inhibition, % at 16.5 µM; 360,000 compounds, 0.19% hits; AID 624377; in the data active = inhibition above about 25%;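 note: 0% = vehicle with enzyme and substrate and 100% = no enzyme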
# CendR NRP1 mod – alters CendR peptide binding to human NRP-1; O14786; FAM-RPARPAR peptide binding to NRP-1, fluorescence polarization; inhibition, % at 25 µM; 360,000 compounds, 0.85% hits; AID 602438;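 active = inhibition or corrected inhibition above about 18%, plus a signal ratio from 0.5 to 1.5, limit read from the data, passing the limit was not always enough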
# Target sequence (O14786 whole entry, looked up): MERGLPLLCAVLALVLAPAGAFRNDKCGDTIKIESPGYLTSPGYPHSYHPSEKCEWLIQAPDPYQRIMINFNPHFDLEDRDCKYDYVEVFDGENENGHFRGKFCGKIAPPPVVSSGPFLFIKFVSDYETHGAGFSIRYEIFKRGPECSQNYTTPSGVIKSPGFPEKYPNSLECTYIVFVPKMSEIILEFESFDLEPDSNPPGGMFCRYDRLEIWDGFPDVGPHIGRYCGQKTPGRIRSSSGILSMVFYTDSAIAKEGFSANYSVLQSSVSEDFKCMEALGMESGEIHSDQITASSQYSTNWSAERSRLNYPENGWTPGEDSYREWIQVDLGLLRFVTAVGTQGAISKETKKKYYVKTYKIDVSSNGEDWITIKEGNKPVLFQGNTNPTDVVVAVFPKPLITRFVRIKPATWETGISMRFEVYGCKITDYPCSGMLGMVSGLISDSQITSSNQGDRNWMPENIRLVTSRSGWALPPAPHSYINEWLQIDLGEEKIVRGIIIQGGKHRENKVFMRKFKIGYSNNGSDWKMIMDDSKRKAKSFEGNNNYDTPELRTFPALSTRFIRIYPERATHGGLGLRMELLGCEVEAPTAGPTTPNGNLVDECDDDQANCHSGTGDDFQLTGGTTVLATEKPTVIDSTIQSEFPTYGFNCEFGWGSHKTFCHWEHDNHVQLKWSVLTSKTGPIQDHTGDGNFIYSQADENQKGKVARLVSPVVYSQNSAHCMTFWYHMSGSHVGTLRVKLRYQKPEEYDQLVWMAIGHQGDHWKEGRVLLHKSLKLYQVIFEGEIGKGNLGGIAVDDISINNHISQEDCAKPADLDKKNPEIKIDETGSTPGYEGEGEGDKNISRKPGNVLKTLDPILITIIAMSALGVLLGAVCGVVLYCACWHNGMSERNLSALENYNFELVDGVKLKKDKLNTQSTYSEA
# V-ATPase pH – alters yeast V-ATPase proton transport. 350,000 compounds, 0.37% hits. S. cerevisiae, pHLuorin cytosolic pH fluorescence. response, % at 10 µM; in the data active = response mostly above about 7.3%, no sharp cut-off; inactive = mostly below about 5.4%; note: actives read high
# ARFGAP1 inh – rat ARFGAP1 inhibition; Q62848; Arfgap1-stimulated ARF1 GTP hydrolysis, GDP FP detection; 360,000 compounds, 0.26% hits; inhibition, % at 16.5 µM;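 active = inhibition above a per-plate limit, mean inhibition of low control wells plus 3 SD, cut at about 25% in these data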;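 note: 0% = DMSO wells with enzyme and 100% = wells lacking Arfgap1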
#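 Assay system: Rat Arfgap1 GAP domain (His6, aa 1-136), purified enzyme | Buffer or medium: HEPES 25 mM pH 7.5, NaCl 150 mM, MgCl2, DTT | Schedule: GTP hydrolysis reaction 2 h at 25 °C | Signal: FP of antibody-bound GDP Alexa 633 tracer, ex 620/em 688 nm | Measure: Percent inhibition of Arfgap1-stimulated GTP hydrolysis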
# Granule exo inh – blocks lytic granule exocytosis | TALL-104 LAMP-1 surface exposure, flow cytometry; cells stimulated with thapsigargin and PMA | inhibition, % at 10 µM | 360,000 compounds, 0.66% hits;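 active = inhibition above about 55%, limit read from the data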
# Granule exo CP1 – lytic granule exocytosis inhibition | shares compounds with Granule exo inh | TALL-104 cells, LAMP-1 externalization, flow cytometry; stimulated with PMA plus thapsigargin | inhibition, % at 10 µM | 1,500 compounds, 11% hits | AID 651954; in the data active = inhibition above about 60%;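 note: 0% = stimulated vehicle wells and 100% = unstimulated wells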
# Starred values were filed as active, the others as inactive; nt = not tested or not shown. Only some compounds are listed: those with a hit (about 2.2% of all), similar ones and a draw of the others.
SMILES,ASAP1 inh,CendR NRP1 mod,V-ATPase pH,ARFGAP1 inh,Granule exo inh,Granule exo CP1
CC(C)Oc1ccc(C(=O)CCN2CCCCC2)cc1,-4,6,1,-2,95*,5
COC(=O)CCC(=O)OC1(C)C(=O)C=C2C=C(C3CC3)N(CCN3CCOCC3)C=C2C1=O (centres undefined),-9,16,0,-3,4,nt
CCC(C)NC(=O)[C@H]1N2C(=O)c3c(ccc(OC)c3OC)C2SC1(C)C (some centres undefined),2,0,4,1,7,nt
COc1cc(C)c(CN2CCC(Cc3ccccc3)CC2)cc1C,-7,-9,0,5,56*,-13
COC(=O)[C@]12CCCCC=C1N(CCc1ccc(OC)c(OC)c1)C(=O)[C@H](CC(=O)NCc1ccc(C)o1)C2,6,11,nt,-2,-3,nt
CNc1cccc2c1C(=O)c1ccccc1C2=O,-4,17,-4,-7,0,nt
COc1ccc(OC)c(-c2csc(NC(=O)Cc3ccc(OC)c(OC)c3)n2)c1,5,-2,1,11,64*,-4
Cc1ccc(C)c(NC(=O)c2nc(-c3ccccc3)n(-c3ccccc3)n2)c1,-4,2,-5,14,68*,4
CC(C)CNC(=O)[C@H](Cc1ccccc1)NC(=O)c1cccs1,-6,-8,7,11,4,nt
Cc1ccc(CN2C(=O)c3ccccc3NC2c2cc(Br)ccc2O)cc1 (centres undefined),14,6,2,10,74*,-2
CC(=NNc1cc(C)c2ccccc2n1)c1ccccn1,4,nt,nt,9,nt,nt
COC(=O)C1=C(C)N(C)C(=NCc2ccccc2C(F)(F)F)NC1CCc1ccccc1 (centres undefined),-10,nt,nt,1,nt,nt
COC(=O)[C@@H]1C[C@@]2(O)[C@H](O)[C@H](O)[C@H](O)C[C@H]2N1Cc1cccc2ccccc12,-9,-4,-1,-9,70*,-4
COc1ccc(-c2cc(-c3ccccc3)c(C#N)c(S(C)=O)n2)cc1 (centres undefined),1,-11,-4,-1,64*,-4
Cc1cccn2c(=O)c3cc(C(=O)NC4CCCCC4)c(=N)n(Cc4ccc(F)cc4)c3nc12,-2,-6,4,3,70*,40
CC(C)(C)C1CCC(OCC(O)CN2CCN(Cc3ccccc3)CC2)CC1 (centres undefined),-17,-3,3,2,72*,-3
Cn1nnnc1SCc1ccc(C(=O)Nc2ccccc2F)cc1,-3,-16,0,-4,-4,nt
CCN1CCN(c2cc(C)c3cc(NC(=O)c4cccnc4Cl)ccc3n2)CC1,3,-2,-5,7,2,nt
Cc1cccc(C)c1NC(=O)c1cc(S(=O)(=O)N2CCOCC2)cn1C,-5,-5,7,-7,1,nt
CC(C)=C1C2CCC1C1C(=O)N(c3nccs3)C(=O)C21 (centres undefined),-4,22,2,11,2,nt
Clc1cccc(C2Nc3cccc4cccc(c34)N2)c1Cl,0,-1,-7,6,93*,-2
COc1ccc2[nH]c3c(C)c4ccncc4c(C)c3c2c1,0,20,-1,3,70*,18
O=C(N[C@H](C(=O)N1CCC[C@H]1C(=O)NCc1ccccc1)C1CCCCC1)c1ccccc1,-6,nt,nt,0,nt,nt
CC(=O)Nc1ccc(Nc2nc(-c3c(C)nc4ccccn34)cs2)cc1,2,-9,-2,6,75*,-4
Cn1cccc1CC(=O)NNC(=S)Nc1ccc(F)cc1,7,3,-2,-1,-1,nt
SMILES,ASAP1 inh,CendR NRP1 mod,V-ATPase pH,ARFGAP1 inh,Granule exo inh,Granule exo CP1
CCN(CC)CCn1c(=N)n(CC(=O)c2ccc(Br)s2)c2ccccc21,8,2,0,6,79*,0
COc1cccc(-c2cnc3c(NC=O)cc(-c4cc(C)c(O)c(C)c4)cn23)c1,17,-8,nt,10,63*,14
CCNC(=O)C1CCCN(C(=O)c2ccc(C(=O)OC)cc2)CC1 (centres undefined),-17,4,nt,10,-10,nt
CS(=O)(=O)N(CC(=O)Nc1cccc(Cl)c1)c1ccccc1Cl,-4,-3,4,-9,85*,-1
C=CCn1c(N)c(C(=O)NCC2CCCO2)c2nc3ccccc3nc21 (centres undefined),17,15,0,10,-3,nt
CCOC(=O)c1ccc(N2C(=O)CC(Sc3nc(C)cc(C)n3)C2=O)cc1 (centres undefined),-6,4,-3,-10,1,nt
CCOc1ccc(S(=O)(=O)N2CCCC2)c2ccccc12,-9,-13,-1,-1,-9,nt
COC(=O)Nc1ccc(S(=O)(=O)NC2CCS(=O)(=O)C2)cc1 (centres undefined),3,12,-2,10,64*,-14
O=C(c1ccccn1)N1CC=C(c2ccccc2)CC1,-2,10,0,-11,0,nt
CCN(CC)C(=O)C1CCCN(Cc2cccc(Oc3ccccc3)c2)C1 (centres undefined),-6,-12,-2,1,68*,-13
COc1ccc(OC)c(-c2csc(NC(=O)Cc3ccccc3)n2)c1,15,-5,2,4,59*,-13
COc1ccc(NC(=O)c2cc(Br)c(Br)s2)cn1,-8,-2,2,3,-1,nt
CCOC(=O)c1c(CN2CCN(C)CC2)n(-c2ccccc2)c2cc(Br)c(O)cc12,-1,-2,-4,8,59*,-6
C[C@@H]1ON(C)[C@H]2C[C@H]3c4cc(Nc5ccccc5)ccc4CCN3C[C@@H]12,12,nt,nt,6,nt,nt
CCCCCCCN1CCC(=O)N([C@H](CO)CC(C)C)CC1,-18,27*,-2,-9,81*,-13
C/C(=N\Nc1cc(C)nc(-c2ccccc2O)n1)c1ccccc1,10,-9,4,2,-1,nt
CCC1Oc2ccc(C)cc2N(CC(=O)N(Cc2ccc(C)o2)C2CCCC2)C1=O (centres undefined),3,-4,-1,-11,66*,10
CCCn1nc2cc(C(=O)NCc3ccc(C)cc3)ccc2c1OC,-11,-1,1,15,-4,nt
CCC(C)[C@H](NC(=O)Nc1ccccc1F)C(=O)OC (some centres undefined),-4,22*,-2,-4,83*,-13
CC(NC(=O)C(C)N1c2cccc3cccc(c23)S1(=O)=O)c1ccccc1 (centres undefined),7,10,-2,3,82*,-6
O=C(N[C@H](Cc1ccccc1)C(=O)NCc1ccccn1)[C@H]1O[C@@H](n2ccc(=O)[nH]c2=O)[C@H](O)[C@@H]1O,-3,nt,nt,3,nt,nt
Fc1cccc(CCN2CCNC[C@@H]2CC2CCCCC2)c1,19,14,4,4,62*,-11
CCCCCCSc1ccc(-c2nc3ccccn3c2NCCCC)cc1,-8,16,1,6,70*,7
COc1ccc(/C=C/C(=O)N2CCCc3ccccc32)c(OC)c1,-1,3,1,-5,72*,-11
